Converted amounts (≈) assume the structure as drawn.
What was measured:
Staphylococcus aureus [1] = test: Antibacterial activity against Staphylococcus aureus USA300 assessed as reduction in bacterial growth by CLSI based broth microdilution method; type: functional
Staphylococcus aureus [2] = test: Antibacterial activity against cystic fibrosis patient isolate Staphylococcus aureus assessed as reduction in bacterial growth by CLSI based broth microdilution method; type: functional
Streptococcus pyogenes = test: Antibacterial activity against Streptococcus pyogenes LSI-1235 assessed as reduction in bacterial growth by CLSI based broth microdilution method; type: functional
Streptococcus pneumoniae = test: Antibacterial activity against penicillin-susceptible Streptococcus pneumoniae LSI-4234 assessed as reduction in bacterial growth by CLSI based broth microdilution method; type: functional
Enterococcus faecium = test: Antibacterial activity against Vancomycin-susceptible Enterococcus faecium DRL-4193 assessed as reduction in bacterial growth by CLSI based broth microdilution method; type: functional
KCNQ1 = KCNQ1 (Homo sapiens, UniProt P51787); test: Inhibition of recombinant human KCNQ1 expressed in CHO-K1 cells at 3 uM by automated Qpatch clamp assay relative to control; type: ADME, cell-based; conditions: CHO-K1 cells expressing recombinant human KCNQ1
Summary of the method: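 KCNQ1/hminK current recorded in duplicate on an automated QPatch HT at 3, 30 and 100 µM, from a 30 mM DMSO stock. Records were filtered for seal quality, seal drop and current amplitude. Peak outward current was evoked by a step to 60 mV. Block is the test-compound amplitude divided by control, where control is the mean over 15 s at the end of the control period. Chromanol 293B was the positive control.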

Nav1.5 (late current) [3] = target: T1, Nav1.5 (late current) (Homo sapiens, UniProt Q14524); test: Inhibition of recombinant human Nav1.5 late expressed in human HEK293 cells late at 3 uM in presence of ATXII by automated Qpatch clamp assay relative to control; type: ADME, cell-based; conditions: HEK293 cells expressing recombinant human Nav1.5
Summary of the method: (§1)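 Part of an eight-assay CiPA panel run on a QPatch HT automated patch clamp at 3, 30 and 100 µM, in duplicate. The test compound came from a 30 mM DMSO stock. Data were filtered for seal quality, seal drop and current amplitude, and reported as mean percent inhibition.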

Nav1.5 (late current) [4] = target: T1, Nav1.5 (late current); test: Inhibition of recombinant human Nav1.5 late expressed in human HEK293 cells at 100 uM in presence of ATXII by automated Qpatch clamp assay relative to control; type: ADME, cell-based; conditions: HEK293 cells expressing recombinant human Nav1.5; summary of the method: as §1
[5] = target: T2, Sodium channel protein type 5 subunit alpha (Homo sapiens, UniProt Q14524); test: Activation of recombinant human Nav1.5 late expressed in human HEK293 cells assessed as activation of late current at 30 uM by automated Qpatch clamp assay relative to control; type: ADME, cell-based; conditions: hek293, 30 µM
Summary of the method: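 Part of an eight-assay CiPA panel run in duplicate on an automated QPatch HT patch-clamp system at 3, 30 and 100 µM. Test compound came from a 30 mM DMSO stock. Records were filtered for seal quality, seal drop and current amplitude, and mean percent values are reported.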

[6] = target: T2, Sodium channel protein type 5 subunit alpha; test: Activation of recombinant human Nav1.5 late expressed in human HEK293 cells assessed as activation of late current at 100 uM by automated Qpatch clamp assay relative to control; type: ADME, cell-based; conditions: hek293, 100 µM
Summary of the method: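 Part of an eight-assay CiPA cardiac ion channel panel run in duplicate on a QPatch HT automated patch-clamp system. Compound was prepared as a 30 mM DMSO stock and tested at 3, 30 and 100 µM. Recordings were filtered for seal quality, seal drop and current amplitude, and results are reported as mean percent values.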

[7] = target: Sodium-dependent noradrenaline transporter (Homo sapiens) (UniProt P23975); test: Inhibition of recombinant human full length Norepinephrine transporter expressed in dog MDCK cells at 100 uM in presence of [125I]-RTI-55 incubated for 180 mins by scintillation counting method relative to control; type: cell-based; conditions: CHO-K1
Summary of the method: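 Off-target screen against a panel of 44 receptors, enzymes and transporters, run in duplicate at a single 100 µM concentration. Results are given as % inhibition. No concentration-response follow-up was done.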

[8] = Cytotoxicity against human HepaRG assessed as reduction in cell viability at 100 uM incubated for 24 hrs by Cell-Titer Glo assay; type: cell-based; conditions: HepaRG cells, read-out: INH
Summary of the method: (§2)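 ATP-based viability read-out in HepaRG cells over a five-point concentration series (0.01, 0.1, 1, 10, 100 µM). Results are given as % cytotoxicity at each concentration.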

[9] = Cytotoxicity against human HepaRG assessed as reduction in cell viability at 1 uM incubated for 24 hrs by Cell-Titer Glo assay; type: cell-based; conditions: HepaRG cells, read-out: INH; summary of the method: as §2
[10] = Cytotoxicity against human HepaRG assessed as reduction in cell viability at 0.1 uM incubated for 24 hrs by Cell-Titer Glo assay; type: cell-based; conditions: HepaRG cells, read-out: INH; summary of the method: as §2
[11] = Cytotoxicity against human HepaRG assessed as reduction in cell viability at 0.01 uM incubated for 24 hrs by Cell-Titer Glo assay; type: cell-based; conditions: HepaRG cells, read-out: INH; summary of the method: as §2
[12] = Metabolic stability in mouse liver microsomes assessed as half life at 10 uM incubated for 5 mins followed by NADPH addition and measured upto 60 mins by LC-MS analysis; type: ADME, Microsome; conditions: time 65 min
[13] = Metabolic stability in human liver microsomes assessed as half life at 10 uM incubated for 5 mins followed by NADPH addition and measured upto 60 mins by LC-MS analysis; type: ADME, Microsome; conditions: time 65 min
CYP2B6 = CYP2B6 (Homo sapiens, UniProt P20813); test: Inhibition of human liver microsome CYP2B6 at 10 uM in presence of NADPH incubated for 10 to 30 mins by LC-MS-MS analysis; type: ADME; conditions: human liver microsomes, time 10-30 min
CYP2C19 = CYP2C19 (Homo sapiens, UniProt P33261); test: Inhibition of human liver microsome CYP2C19 at 10 uM in presence of NADPH incubated for 10 to 30 mins by LC-MS-MS analysis; type: ADME; conditions: human liver microsomes, time 10-30 min
Cytochrome P450 3A4 = Cytochrome P450 3A4 (Homo sapiens, UniProt P08684); test: Inhibition of human liver microsome CYP3A4 in presence of NADPH incubated for 10 to 30 mins by LC-MS-MS analysis; type: ADME, microsomes
CYP3A4 [14] = target: T3, CYP3A4 (Homo sapiens, UniProt P08684); test: Residual activity of human liver microsome CYP3A4 at 3 uM in presence of NADPH incubated for 10 to 30 mins by LC-MS-MS analysis; conditions: human liver microsomes
CYP3A4 [15] = target: T3, CYP3A4; test: Residual activity of human liver microsome CYP3A4 at 1 uM in presence of NADPH incubated for 10 to 30 mins by LC-MS-MS analysis; conditions: human liver microsomes
CYP3A4 [16] = target: T3, CYP3A4; test: Residual activity of human liver microsome CYP3A4 at 0.3 uM in presence of NADPH incubated for 10 to 30 mins by LC-MS-MS analysis; conditions: human liver microsomes
CYP3A4 [17] = target: T3, CYP3A4; test: Residual activity of human liver microsome CYP3A4 at 0.1 uM in presence of NADPH incubated for 10 to 30 mins by LC-MS-MS analysis; conditions: human liver microsomes
[18] = Inhibition of Staphylococcus aureus DNA gyrase using relaxed pBR322 DNA as substrate incubated for 30 mins by agarose gel electrophoresis method

T3 sequence (P08684 whole entry): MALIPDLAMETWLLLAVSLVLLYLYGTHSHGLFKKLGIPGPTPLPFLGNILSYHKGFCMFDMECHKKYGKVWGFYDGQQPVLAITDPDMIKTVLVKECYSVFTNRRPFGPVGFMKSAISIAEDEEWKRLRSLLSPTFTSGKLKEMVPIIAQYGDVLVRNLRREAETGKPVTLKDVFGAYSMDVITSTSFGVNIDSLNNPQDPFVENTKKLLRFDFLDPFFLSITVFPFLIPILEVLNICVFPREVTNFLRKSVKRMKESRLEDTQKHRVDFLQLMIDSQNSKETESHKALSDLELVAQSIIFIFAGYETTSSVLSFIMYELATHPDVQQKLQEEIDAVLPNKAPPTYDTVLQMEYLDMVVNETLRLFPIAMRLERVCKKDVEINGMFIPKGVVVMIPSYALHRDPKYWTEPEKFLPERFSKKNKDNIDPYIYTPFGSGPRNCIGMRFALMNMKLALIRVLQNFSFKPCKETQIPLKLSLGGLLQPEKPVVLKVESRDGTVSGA
T2 sequence (Q14524 whole entry): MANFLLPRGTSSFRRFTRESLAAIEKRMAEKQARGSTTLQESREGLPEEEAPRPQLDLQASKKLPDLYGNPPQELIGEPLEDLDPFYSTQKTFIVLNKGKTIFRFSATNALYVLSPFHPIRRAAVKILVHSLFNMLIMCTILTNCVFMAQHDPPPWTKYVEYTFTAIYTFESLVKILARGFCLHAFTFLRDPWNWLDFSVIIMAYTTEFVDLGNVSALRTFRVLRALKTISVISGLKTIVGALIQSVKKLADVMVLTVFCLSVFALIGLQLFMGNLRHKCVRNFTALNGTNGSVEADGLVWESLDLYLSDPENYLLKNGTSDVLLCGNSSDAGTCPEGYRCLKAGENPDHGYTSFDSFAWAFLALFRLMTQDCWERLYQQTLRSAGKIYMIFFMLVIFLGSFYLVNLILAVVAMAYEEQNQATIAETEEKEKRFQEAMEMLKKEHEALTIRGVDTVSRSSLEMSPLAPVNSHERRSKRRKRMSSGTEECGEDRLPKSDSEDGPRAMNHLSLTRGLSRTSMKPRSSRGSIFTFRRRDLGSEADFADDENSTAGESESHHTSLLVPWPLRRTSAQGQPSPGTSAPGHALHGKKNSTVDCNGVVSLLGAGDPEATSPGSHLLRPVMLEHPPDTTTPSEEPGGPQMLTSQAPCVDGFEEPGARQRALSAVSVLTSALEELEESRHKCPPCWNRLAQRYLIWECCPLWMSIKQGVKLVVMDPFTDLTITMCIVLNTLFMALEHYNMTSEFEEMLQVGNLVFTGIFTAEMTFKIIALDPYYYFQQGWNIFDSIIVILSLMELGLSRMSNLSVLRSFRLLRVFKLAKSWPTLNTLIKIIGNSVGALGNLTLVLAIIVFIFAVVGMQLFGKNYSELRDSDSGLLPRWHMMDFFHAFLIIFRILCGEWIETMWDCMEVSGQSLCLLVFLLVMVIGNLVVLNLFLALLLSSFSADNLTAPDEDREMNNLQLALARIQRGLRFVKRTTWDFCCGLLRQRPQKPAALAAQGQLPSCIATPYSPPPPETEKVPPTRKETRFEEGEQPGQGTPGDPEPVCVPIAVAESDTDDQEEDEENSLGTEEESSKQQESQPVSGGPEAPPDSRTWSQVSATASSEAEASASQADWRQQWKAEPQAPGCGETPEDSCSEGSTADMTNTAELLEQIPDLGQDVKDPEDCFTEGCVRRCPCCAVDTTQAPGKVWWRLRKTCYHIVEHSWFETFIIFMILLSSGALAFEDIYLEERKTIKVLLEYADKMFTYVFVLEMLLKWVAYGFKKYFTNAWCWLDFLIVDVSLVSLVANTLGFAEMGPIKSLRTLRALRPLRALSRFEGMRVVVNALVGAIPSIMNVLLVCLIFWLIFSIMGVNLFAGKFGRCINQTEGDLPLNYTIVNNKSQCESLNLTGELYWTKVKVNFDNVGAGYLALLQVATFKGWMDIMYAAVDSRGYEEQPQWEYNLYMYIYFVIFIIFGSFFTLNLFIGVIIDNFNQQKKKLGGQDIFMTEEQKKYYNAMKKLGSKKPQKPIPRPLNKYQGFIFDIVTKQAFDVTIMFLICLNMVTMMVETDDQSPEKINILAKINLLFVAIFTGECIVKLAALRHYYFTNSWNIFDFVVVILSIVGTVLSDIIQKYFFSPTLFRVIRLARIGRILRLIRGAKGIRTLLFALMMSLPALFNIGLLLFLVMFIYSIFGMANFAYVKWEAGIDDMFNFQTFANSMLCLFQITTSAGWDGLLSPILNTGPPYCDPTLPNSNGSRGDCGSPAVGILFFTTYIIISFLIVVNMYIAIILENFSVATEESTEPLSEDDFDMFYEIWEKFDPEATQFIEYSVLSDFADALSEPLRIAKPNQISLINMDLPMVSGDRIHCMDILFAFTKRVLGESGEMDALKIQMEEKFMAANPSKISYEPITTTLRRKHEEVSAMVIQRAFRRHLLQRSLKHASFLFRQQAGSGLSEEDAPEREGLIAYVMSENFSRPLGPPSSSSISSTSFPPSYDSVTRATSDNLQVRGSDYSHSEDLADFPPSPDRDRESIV
T1 sequence (Q14524 whole entry): as above
Sequence of CYP2B6 (P20813 whole entry): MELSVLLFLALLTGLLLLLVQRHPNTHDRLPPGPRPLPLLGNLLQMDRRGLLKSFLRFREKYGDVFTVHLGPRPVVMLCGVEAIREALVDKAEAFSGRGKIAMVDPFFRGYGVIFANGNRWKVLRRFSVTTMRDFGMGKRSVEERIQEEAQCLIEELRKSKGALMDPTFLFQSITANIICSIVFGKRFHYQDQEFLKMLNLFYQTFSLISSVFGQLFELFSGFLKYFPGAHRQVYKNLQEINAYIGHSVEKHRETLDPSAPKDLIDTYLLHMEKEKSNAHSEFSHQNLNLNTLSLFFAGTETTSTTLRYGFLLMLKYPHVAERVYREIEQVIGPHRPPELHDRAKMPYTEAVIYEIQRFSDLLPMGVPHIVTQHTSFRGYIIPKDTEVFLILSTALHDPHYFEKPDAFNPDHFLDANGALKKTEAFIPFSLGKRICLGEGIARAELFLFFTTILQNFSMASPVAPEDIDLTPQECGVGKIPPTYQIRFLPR
Sequence of Cytochrome P450 3A4 (P08684 whole entry): as the sequence (P08684 whole entry) above

**Q.** What does the source list for `COc1ccc2ncc(F)c(CC[C@@]3(O)CO[C@@H]4[C@@H](NCc5cc6c(cn5)OCCO6)CO[C@@H]43)c2n1`?
**A.** MIC (Staphylococcus aureus [1]): 2 µg/mL (≈ 4.01 µM); MIC (Staphylococcus aureus [2]): 2 µg/mL (≈ 4.01 µM); MIC (Streptococcus pyogenes): ≤ 0.12 µg/mL; MIC (Streptococcus pneumoniae): ≤ 0.12 µg/mL; MIC (Enterococcus faecium): 2 µg/mL (≈ 4.01 µM); inhibition at 3 µM (KCNQ1): -2.9%; inhibition at 3 µM (Nav1.5 (late current) [3]): 4.3%; inhibition at 100 µM (Nav1.5 (late current) [4]): 50.9%; Activity [5]: 7.7%; Activity [6]: 17%; inhibition [7]: 68%; cytotoxicity at 24 h, 100 µM [8]: 14%; cytotoxicity at 24 h, 1 µM [9]: 9%; cytotoxicity at 24 h, 0.1 µM [10]: 4%; cytotoxicity at 24 h, 0.01 µM [11]: 6%; half-life at 10 µM [12]: 3 min; half-life at 10 µM [13]: 6 min; inhibition at 10 µM (CYP2B6): < 50%; inhibition at 10 µM (CYP2C19): < 50%; IC50 (Cytochrome P450 3A4): > 10000 nM; residual activity at 3 µM (CYP3A4 [14]): 60.4%; residual activity at 1 µM (CYP3A4 [15]): 60.4%; residual activity at 0.3 µM (CYP3A4 [16]): 89.9%; residual activity at 0.1 µM (CYP3A4 [17]): 97%; IC50 [18]: 530 nM

From ChEMBL document CHEMBL4765317, “Novel bacterial topoisomerase inhibitors derived from isomannide” (Eur J Med Chem, 2020)
